How the values were obtained:
[1] = test system: relapsed/refractory chronic lymphocytic leukemia; assay: Phase 1/2 BRUIN trial, pirtobrutinib monotherapy, response per iwCLL 2018; type: in vivo, human
Outline: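 Relapsed/refractory CLL patients pretreated with covalent BTK inhibitors received test compound monotherapy in a multicenter phase 1/2 trial. Response followed iwCLL 2018 criteria, with data cutoff 5 May 2023. ORR was the proportion with best response of partial response with lymphocytosis or better, with 2-sided 95% CI from the exact binomial. PBMCs at baseline and progression underwent targeted NGS; a more sensitive assay had 0.5% VAF LoD.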

wild type BTK = wild type BTK (Homo sapiens, UniProt Q06187); assay: biochemical; type: binding; settings: read-out: residence time t1/2
Chain of wild type BTK (Q06187 whole entry): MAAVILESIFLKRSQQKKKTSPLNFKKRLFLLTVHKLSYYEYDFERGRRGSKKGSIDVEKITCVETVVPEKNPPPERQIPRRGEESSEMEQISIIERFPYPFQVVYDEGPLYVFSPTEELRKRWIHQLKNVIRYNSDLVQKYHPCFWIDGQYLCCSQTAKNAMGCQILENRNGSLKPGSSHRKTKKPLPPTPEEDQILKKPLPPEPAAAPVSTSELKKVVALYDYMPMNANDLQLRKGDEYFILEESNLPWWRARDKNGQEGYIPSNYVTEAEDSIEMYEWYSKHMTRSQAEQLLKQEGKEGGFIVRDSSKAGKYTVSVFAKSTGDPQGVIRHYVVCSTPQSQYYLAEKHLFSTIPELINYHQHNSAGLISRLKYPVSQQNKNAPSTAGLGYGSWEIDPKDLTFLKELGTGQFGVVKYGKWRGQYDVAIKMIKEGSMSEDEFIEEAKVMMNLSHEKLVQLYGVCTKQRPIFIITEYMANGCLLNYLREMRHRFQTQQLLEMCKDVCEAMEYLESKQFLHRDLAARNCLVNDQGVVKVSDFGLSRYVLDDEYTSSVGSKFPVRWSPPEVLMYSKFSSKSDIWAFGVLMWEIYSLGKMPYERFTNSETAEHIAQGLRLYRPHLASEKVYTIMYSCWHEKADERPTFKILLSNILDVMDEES

[2] = test system: BTK mutants with kinase activity (Y545N, V416L, T474I, C481S+T474I) in Ramos BTK KO cells; type: cell-based; settings: variants with kinase activity vs wild type

Compound: COc1ccc(F)cc1C(=O)NCc1ccc(-c2nn([C@@H](C)C(F)(F)F)c(N)c2C(N)=O)cc1 [Pirtobrutinib]
- BOR ([1]; 3 patients with detectable BTK L528W at baseline): partial response, stable disease, and PD
- BOR ([1]; 6 patients with detectable BTK T474x at baseline): PR (4), SD (1), and PD (1
- Median PFS (95%CI) ([1]; Patients with PD and longitudinal samples n=88): 10.3 months
- patients who experienced PD on pirtobrutinib ([1]; overall population, median follow-up of 29 months, 139 patients): 57%
- median PFS ([1]; patients with baseline BTK T474x (standard and high sensitivity), 95% CI, 7.4-22.3): 9.2 months
- residence time (wild type BTK): 336 min
- sensitivity to inhibition in cellular BTK phosphorylation assays [2]: less sensitive

From paper PMC12824664 (Blood, 2025)
